21 compounds from ChEMBL document CHEMBL1124933, “Benzodiazepine receptor binding activity of 8-substituted-9-(3-substituted-benzyl)-6-(dimethylamino)-9H-purines” (J Med Chem, 1990) can be followed below.

pIC50: −log10 of the molar value.

Test [1] has as its target GABA-A receptor; anion channel. The test is described as follows: Inhibition of specific binding of 1.5 nM [3H]diazepam to rat brain benzodiazepine receptors.
The next test deals with Rattus norvegicus. The test is described as follows: Percent change in Geller-Seifter conflict schedule was determined in Long-Evans rats after (po) administration of gavage of 25 mg/kg. In kind it is functional. The method in brief:
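Long-Evans rats on a modified Geller-Seifter operant conflict schedule, with conflict-period responding scored. Compounds given by oral gavage as a 0.5% methylcellulose suspension at 25 mg/kg. Chlordiazepoxide reference given at 20 mg/kg.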

As usually defined, the pIC50 is the negative decadic logarithm of the IC50, by convention in mol/L. A higher pIC50 goes with a low IC50. In the case of `CN(C)c1ncnc2c1nc(Br)n2Cc1cccc(NC(=O)c2ccccc2)c1`, the pIC50 in test [1] is 5.10.
`CN(C)c1ncnc2c1nc(N(C)C)n2Cc1cccc(N)c1` showed a pIC50 in test [1] of 6.22. The Change in the test on Rattus norvegicus is recorded as -3%.
In the same order, the values of `CN(C)c1ncnc2c1nc(Br)n2Cc1cccc(N)c1` are 6.96 and 2%.
As for `CN(C)c1ncnc2c1nc(Br)n2Cc1ccccc1`, the pIC50 in test [1] is 5.52.
The same measure, in the same setting: with `COc1nc2c(N(C)C)ncnc2n1Cc1ccccc1` the figure was 5.27; with `Cc1nc2c(N(C)C)ncnc2n1Cc1ccccc1`, 5.07.
On to `CC(=O)Nc1cccc(Cn2c(Br)nc3c(N(C)C)ncnc32)c1`, for which the pIC50 in test [1] was 6.08. The Change with Rattus norvegicus is reported as 3%.
Consider `COc1nc2c(N(C)C)ncnc2n1Cc1cccc(N)c1`, for which the pIC50 in test [1] was 6.00. In the test on Rattus norvegicus, the Change was 13%.
In the same order, the values of `CN(C)c1ncnc2c1ncn2Cc1cccc(NC=O)c1` are 7.47 and -2%.
In the same order, the values of `CN(C)c1ncnc2c1nc(Cl)n2Cc1cccc(N)c1` are 6.72 and 15%.
As for `CN(C)c1ncnc2c1nc(N(C)C)n2Cc1ccccc1`, the pIC50 in test [1] is 5.24.
Same read-out and setting: with `CN(C)c1ncnc2c1nc(O)n2Cc1cccc(N)c1` the figure was 5.74; with `CN(C)c1ncnc2c1nc(Br)n2Cc1cccc(NS(C)(=O)=O)c1`, 5.82.
As to `CN(C)c1ncnc2c1nc(Br)n2Cc1cccc(NC(N)=O)c1`, in test [1], the pIC50 was 7.60. Further, the Change with Rattus norvegicus is 9%.
In test [1], `CN(C)c1ncnc2c1nc(N(C)C)n2Cc1cccc(NC=O)c1` gave a pIC50 of 6.96. Besides, the Change in the test on Rattus norvegicus came to 0%.
For the compound `CNc1nc2c(N(C)C)ncnc2n1Cc1cccc(N)c1`, the pIC50 in test [1] was 5.14.
Compound `COC(=O)Nc1cccc(Cn2c(Br)nc3c(N(C)C)ncnc32)c1` gave a pIC50 in test [1] of 5.28.
Take `CN(C)c1ncnc2c1nc(Br)n2Cc1cccc(NC=O)c1`: the pIC50 in test [1] was 7.96. Moreover, in the test on Rattus norvegicus, the Change came to 9%.
`CN(C)c1ncnc2c1nc(O)n2Cc1cccc(NC=O)c1` had a negative-log IC50 (pIC50) in test [1] of 6.89. Moreover, the Change with Rattus norvegicus is -15%.
For the compound `CNc1nc2c(N(C)C)ncnc2n1Cc1ccccc1`, the negative-log IC50 (pIC50) in test [1] was 4.77.
On the same count and under the same terms, for `CNc1nc2c(N(C)C)ncnc2n1Cc1cccc(NC=O)c1` the value was 6.44.
